From the array DNA melting data of Ke et al. (doi:10.1101/2024.01.08.574731)

Columns and labels:
[1] = folding enthalpy; higher = less favourable; fluorescence melt of hairpins on a sequencing array, two-state fit; settings: sodium 0.088 M
How it was run: (§1)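 Hairpins were imaged by Cy3 fluorescence on a sequenced MiSeq flow cell with annealed Cy3 and quencher oligos, in 50 mM Na-HEPES pH 8.0, 25 mM NaCl, in 2.5 °C steps up to 60 °C. Bootstrapped two-state fits of normalised signals gave melting temperature and folding enthalpy. Four replicates were combined by inverse variance, and fitted temperatures were raised by 9.35 °C to match UV melts.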

[2] = melting temperature; fluorescence melt of hairpins on a sequencing array, two-state fit, raised by 9.35 °C to match UV melts; settings: sodium 0.088 M
How it was run: as §1

Sequence	folding enthalpy [1] [kcal/mol]	Tm [2] [°C]
GCCGCAGGAAACTACGGC ((((.((....)).))))	-32.5	50.8
GCCGCATCGAAAGATGGC (((..(((....))))))	-11.4	46.9
GCCGCCACGAAAGTGGGC (((..(((....))))))	-8.39	54.6
GCCGCCGAAAGGCCTGGC ((((((....)))..)))	-16	51
GCCGCCGAAAGGCTTGGC ((((((....)))..)))	-21	54.5
GCCGCCGGAAACAGCGGC (((((.(....).)))))	-37.4	66.4
GCCGCGCGAAAGCCAGGC (((..((....))..)))	-27.8	62
GCCGCGCGAAAGCCGGGC (((..((....))..)))	-18.5	68.2
GCCGCGCGAAAGCGAAGC ((..(((....)))..))	-12.9	46
GCCGCGCGAAAGCTTGGC (((..((....))..)))	-22.7	55.1
GCCGCGGCGAAAGCCGGC (((..(((....))))))	-7.85	68.6
GCCGCTCGAAAGAGAGGC (((.(((....))).)))	-40	67.1
GCCGCTGGAAACAGCAGC ((.((((....)))).))	-20.1	50.1
GCCGCTTCGAAAGAAGGC (((..(((....))))))	-13.2	49.7
GCCGGAGGAAACTCCGAC (.(((((....))))).)	-13.1	49.9
GCCGGCACGAAAGTGGGC (((..(((....))))))	-19.2	51.8
GCCGGCCCGAAAGGGGGC (((..(((....))))))	-11.3	58.3
GCCGGCGAAAGCCAGGGC ((((((....)))..)))	-18.7	63.1
GCCGGCGAAAGCCATGGC ((((((....)))..)))	-19.9	56.1
GCCGGCGAAAGCCCCGGC ((((((....)))..)))	-18.3	55.2
GCCGGCGCGAAAGCGGGC (((..(((....))))))	-14.4	63
GCCGGGCGAAAGCAAGGC (((..((....))..)))	-34	68.5
GCCGGGCGAAAGCACAGC ((.(.((....)).).))	-16.9	53.8

Sequence	folding enthalpy [1] [kcal/mol]	Tm [2] [°C]
GCCGGGCGAAAGCACCGC ((.(.((....)).).))	-14.1	49
GCCGGGCGAAAGCGCTGC ((.(.((....)).).))	-20.3	43
GCCGGGCGAAAGCTCAGC ((.(.((....)).).))	-16.9	44.4
GCCGGGGGAAACCTCGGC ((((.((....)).))))	-37.9	66.7
GCCGGTGGAAACACCAGC ((.((((....)))).))	-21.5	48.4
GCCGGTGGAAACACTGGC (((.(((....))).)))	-41.5	60
GCCGTAGAAATACGGC ((((((....))))))	-42.4	64
GCCGTAGGAAACTATGGC (((.(((....))).)))	-34	51.3
GCCGTCCCGAAAGGGGGC (((..(((....))))))	-17	49.4
GCCGTCGAAAGACGTGGC ((((((....)))..)))	-14.1	58.8
GCCGTCGAAAGACTAGGC ((((((....)))..)))	-35.5	52.8
GCCGTCGGAAACGACGAC (.(((((....))))).)	-13.3	54.8
GCCGTCGGAAACGGTGGC (((..((....))..)))	-22	51.3
GCCGTGCGAAAGCAAAGC ((..(((....)))..))	-9.19	40.4
GCCGTGCGAAAGCGCAGC ((.(.((....)).).))	-13	49.1
GCCGTGCGAAAGCTGGGC (((..((....))..)))	-19.9	59.5
GCCGTGGCGAAAGCCGGC (((..(((....))))))	-21.4	62.8
GCCGTGGGAAACCACAGC ((.((((....)))).))	-18.6	49.4
GCCGTTCGAAAGAAGGC (((.(((....))))))	-30.4	50.4
GCCGTTGGAAACGACGGC (((((.(....).)))))	-38	66.1
GCCTAACGAAAGTTCGGC (((.(((....))).)))	-34.8	52.4
GCCTAAGGAAACCTAGGC (((((.(....).)))))	-39.3	44.9
GCCTAAGGAAACTCAGGC ((((.((....)).))))	-31.3	35.6

Sequence	folding enthalpy [1] [kcal/mol]	Tm [2] [°C]
GCCTACCGAAAGGTTGGC (((.(((....))).)))	-35.4	62.5
GCCTACGAAAGTAACGGC ((((((....)))..)))	-26.5	44
GCCTACGAAAGTAAGGC ((((((....))).)))	-31.3	56.9
GCCTACGAAAGTAGGGGC ((((((....)))..)))	-14.4	61.3
GCCTACGAAAGTATGGC ((((((....))).)))	-24.6	52.3
GCCTACTCGAAAGAGGGC (((..(((....))))))	-26.4	44.1
GCCTAGCGAAAGCAACGC ((.(.((....)).).))	-8.35	23.8
GCCTAGCGAAAGCGGGGC (((..((....))..)))	-22.3	65.9
GCCTAGCGAAAGCGTGGC (((..((....))..)))	-30.2	64.5
GCCTAGCGAAAGCTACGC ((.((((....)))).))	-19	41.8
GCCTAGCGAAAGCTCGGC (((.(((....))).)))	-39.4	56.8
GCCTAGGAAACTAGGC ((((((....))))))	-36.2	58.7
GCCTATCGAAAGATCGGC (((.(((....))).)))	-41.7	49
GCCTATCGAAAGATGGC (((.(((....))))))	-30.9	50.9
GCCTATCGAAAGATTGGC (((.(((....))).)))	-35.2	53.4
GCCTATGCGAAAGCAGGC (((..(((....))))))	-23.1	54
GCCTCACGAAAGTGTGGC (((.(((....))).)))	-43.5	63.5
GCCTCAGAAATGAGGC ((((((....))))))	-30.8	62.5
GCCTCCGAAAGGAAAGGC ((((((....)))..)))	-29.6	53
GCCTCCGAAAGGAGCGGC ((((((....)))..)))	-15.6	52.3
GCCTCCGGAAACAGAGGC (((((.(....).)))))	-36.5	48.7
GCCTCGACGAAAGTCGGC (((..(((....))))))	-6.95	52.1
GCCTCGCGAAAGCGGAGC ((..(((....)))..))	-13.7	50.9

Sequence	folding enthalpy [1] [kcal/mol]	Tm [2] [°C]
GCCTCGCGAAAGCGGGC (((.(((....))))))	-16.4	67.7
GCCTCGCGAAAGCGTCGC ((..(((....)))..))	-12.2	43.1
GCCTCTCGAAAGAGTGGC (((.(((....))).)))	-41.8	57.4
GCCTCTGCGAAAGCAGGC (((..(((....))))))	-8.17	50
GCCTCTGGAAACAAAGGC ((((.((....)).))))	-26.1	36.1
GCCTCTGGAAACAGAGAC (.(((((....))))).)	-18.7	40.1
GCCTGACGAAAGTCTGGC (((.(((....))).)))	-37.2	67.5
GCCTGAGCGAAAGCTGGC (((..(((....))))))	-25.7	52.6
GCCTGAGGAAACCCAGGC (((((.(....).)))))	-36.5	53.2
GCCTGCACGAAAGTGGGC (((..(((....))))))	-20.3	47.3
GCCTGCGAAAGCACGGGC ((((((....)))..)))	-22.4	53
GCCTGCGAAAGCACTGGC ((((((....)))..)))	-20	49.9
GCCTGCGAAAGCAGAGGC ((((((....)))..)))	-17.6	60.1
GCCTGCGAAAGCAGCGGC ((((((....)))..)))	-14	61.6
GCCTGCGAAAGCATGGC ((((((....))).)))	-30.8	65.8
GCCTGCGAAAGCATGGGC ((((((....)))..)))	-21.4	56.7
GCCTGCGCGAAAGCGGGC (((..(((....))))))	-15.4	55.5
GCCTGGCCGAAAGGCGGC (((..(((....))))))	-18.4	65.3
GCCTGGCGAAAGCCACGC ((.((((....)))).))	-16.9	49
GCCTGGCGAAAGCGACGC ((.(.((....)).).))	-6.72	36
GCCTGGCGAAAGCTAAGC ((.(.((....)).).))	-10.2	36.2
GCCTGGCGAAAGCTACGC ((.(.((....)).).))	-6.66	37.8
